# Reference: ChEMBL document CHEMBL1152839, “2-[2-Substituted-3-(3,4-dichlorobenzylamino)propylamino]-1H-quinolin-4-ones as Staphylococcus aureus methionyl-tRNA synthetase inhibitors” (Eur J Med Chem, 2009)
# Columns and labels:
# Staphylococcus aureus [1] = experiment: Antibacterial activity against methicillin-resistant Staphylococcus aureus KS2007-6 after 16 hrs at 36 degC by microdilution method; assay type: functional
# Summary of the method: (§1)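 Broth microdilution per CLSI in Mueller-Hinton broth for staphylococci. Stock solutions were diluted in a 2-fold serial series to final test concentrations. The MIC was read as the lowest concentration that prevented visible bacterial growth after incubation at 36 °C. Mupirocin and amoxicillin were run by the same method as references.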
# Staphylococcus aureus [2] = experiment: Antibacterial activity against Staphylococcus aureus ATCC 10537 after 16 hrs at 36 degC by microdilution method; assay type: functional; details: ATCC 10537, 16 h
# Summary of the method: (§2)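 Broth microdilution in Mueller-Hinton broth, following NCCLS/CLSI. Stock solutions were serially diluted 2-fold to the final test concentrations. The MIC was the lowest concentration that prevented visible growth after incubation at 36 °C. Mupirocin and amoxicillin were reference antibiotics run by the same method.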
# Staphylococcus aureus [3] = experiment: Antibacterial activity against Staphylococcus aureus SP-N2 after 16 hrs at 36 degC by microdilution method; assay type: functional; summary of the method: as §1
# Staphylococcus aureus [4] = experiment: Antibacterial activity against Staphylococcus aureus Smith after 16 hrs at 36 degC by microdilution method; assay type: functional; summary of the method: as §2
# Staphylococcus aureus [5] = experiment: Antibacterial activity against Staphylococcus aureus ATCC 6538P after 16 hrs at 36 degC by microdilution method; assay type: functional; summary of the method: as §2
# Staphylococcus aureus [6] = experiment: Antibacterial activity against Staphylococcus aureus GIORGIO after 16 hrs at 36 degC by microdilution method; assay type: functional; summary of the method: as §2
# Enterococcus faecalis [7] = experiment: Antibacterial activity against Enterococcus faecalis ATCC 29212 after 16 hrs at 36 degC by microdilution method; assay type: functional; details: ATCC 29212, 16 h
# Summary of the method: (§3)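 Broth microdilution in Brain Heart Infusion broth, following NCCLS/CLSI. Test compounds were serially diluted 2-fold from stock. The MIC was the lowest concentration with no visible bacterial growth after incubation at 36 °C. Mupirocin and amoxicillin were tested the same way as references.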
# Enterococcus faecium = experiment: Antibacterial activity against Enterococcus faecium ATCC 10541 after 16 hrs at 36 degC by microdilution method; assay type: functional; details: ATCC 10541, 16 h; summary of the method: as §3
# [8] = Inhibition of Staphylococcus aureus methionyl-tRNA synthetase assessed as decrease in [35S]methionyl-tRNA generation
# Staphylococcus aureus [9] = experiment: Antibacterial activity against Staphylococcus aureus ATCC 25923 after 16 hrs at 36 degC by microdilution method; assay type: functional; details: ATCC 25923, 16 h; summary of the method: as §2
# [10] = tested on: Staphylococcus epidermidis; experiment: Antibacterial activity against Staphylococcus epidermidis ATCC 12228 after 16 hrs at 36 degC by microdilution method; assay type: functional; details: ATCC 12228, 16 h; summary of the method: as §2
# Enterococcus faecalis [11] = experiment: Antibacterial activity against Enterococcus faecalis ATCC 19433 after 16 hrs at 36 degC by microdilution method; assay type: functional; details: ATCC 19433, 16 h; summary of the method: as §3
SMILES,MIC (Staphylococcus aureus [1]) [µg/mL],MIC (Staphylococcus aureus [2]) [µg/mL],MIC (Staphylococcus aureus [3]) [µg/mL],MIC (Staphylococcus aureus [4]) [µg/mL],MIC (Staphylococcus aureus [5]) [µg/mL],MIC (Staphylococcus aureus [6]) [µg/mL],MIC (Enterococcus faecalis [7]) [µg/mL],MIC (Enterococcus faecium) [µg/mL],IC50 [8] [nM],MIC (Staphylococcus aureus [9]) [µg/mL],MIC [10] [µg/mL],MIC (Enterococcus faecalis [11]) [µg/mL]
O=C(OC(CNCc1ccc(Cl)c(Cl)c1)CNc1cc(=O)c2ccccc2[nH]1)c1ccccc1 (centres undefined),32,64,32,32,32,32,16,8,69.4,64,16,16
CC1(C)S[C@@H]2[C@H](NC(=O)[C@H](N)c3ccc(O)cc3)C(=O)N2[C@H]1C(=O)O [AMOXICILLIN],0.25,0.125,0.25,0.125,0.125,0.125,64,8,–,0.25,0.125,64
CN(C)C(CNc1cc(=O)c2ccccc2[nH]1)CN(Cc1ccc(Cl)c(Cl)c1)Cc1ccc(Cl)c(Cl)c1 (centres undefined),–,> 64,> 64,> 64,> 64,> 64,> 64,> 64,131,> 64,> 64,> 64
O=c1cc(NCC(CNCc2ccc(Cl)c(Cl)c2)OCc2ccccc2)[nH]c2ccccc12 (centres undefined),2,4,4,4,4,4,2,0.5,24.7,4,2,2
CN(C)C(CNCc1ccc(Cl)c(Cl)c1)CNc1cc(=O)c2ccccc2[nH]1 (centres undefined),64,64,64,64,> 64,> 64,16,8,39.6,> 64,32,16
O=c1cc(NCC(CO)CNCc2ccc(Cl)c(Cl)c2)[nH]c2ccccc12 (centres undefined),16,32,16,32,16,64,8,2,11.9,64,16,8
CCOC(CNCc1ccc(Cl)c(Cl)c1)CNc1cc(=O)c2ccccc2[nH]1 (centres undefined),8,16,16,16,8,16,4,1,30.3,16,8,4
O=c1cc(NCCCNCc2ccc(Cl)c(Cl)c2)[nH]c2ccccc12,8,16,8,16,4,32,2,0.5,3.4,16,8,2
COCC(CNCc1ccc(Cl)c(Cl)c1)CNc1cc(=O)c2ccccc2[nH]1 (centres undefined),4,8,8,8,4,16,0.5,0.125,15,16,4,0.5
C/C(=C\C(=O)OCCCCCCCCC(=O)O)C[C@@H]1OC[C@H](C[C@@H]2O[C@H]2[C@@H](C)[C@H](C)O)[C@@H](O)[C@H]1O [MUPIROCIN],–,0.25,> 64,0.25,0.5,0.25,2,1,–,0.25,2,1
CC(C)OC(CNCc1ccc(Cl)c(Cl)c1)CNc1cc(=O)c2ccccc2[nH]1 (centres undefined),8,16,16,16,16,32,4,2,91,16,16,4
C=CCOC(CNCc1ccc(Cl)c(Cl)c1)CNc1cc(=O)c2ccccc2[nH]1 (centres undefined),4,16,8,8,8,16,2,1,29.4,8,4,2
CC(C)(C)OC(=O)NC(CNCc1ccc(Cl)c(Cl)c1)CNc1cc(=O)c2ccccc2[nH]1 (centres undefined),32,32,32,32,32,32,32,8,103,32,32,32
NC(CNCc1ccc(Cl)c(Cl)c1)CNc1cc(=O)c2ccccc2[nH]1 (centres undefined),64,64,64,64,64,64,64,16,137,64,32,64
